The values that follow come from ChEMBL document CHEMBL4052637, “Discovery and Characterization of R/S-N-3-Cyanophenyl-N'-(6-tert-butoxycarbonylamino-3,4-dihydro-2,2-dimethyl-2H-1-benzopyran-4-yl)urea, a New Histone Deacetylase Class III Inhibitor Exerting Antiproliferative Activity against Cancer Cell Lines” (J Med Chem, 2017).

Assay [1] addresses NAD-dependent protein deacetylase sirtuin-3, mitochondrial (Homo sapiens, UniProt Q9NTG7). Description: Inhibition of N-terminal His-tagged recombinant human SIRT-3 expressed in Escherichia coli using Fluor-de-Lys-SIRT1 as substrate after 15 mins by fluorescence assay.
The target in assay [2] is Protein deacetylase HDAC6 (Homo sapiens) (UniProt Q9UBN7). Briefly: Inhibition of His-tagged recombinant human HDAC6 expressed in baculovirus infected insect cells at 0.1 to 100 uM using Fluor-de-Lys-SIRT1 as substrate after 15 mins by fluorescence assay.
Chain of Protein deacetylase HDAC6 (Homo sapiens) (Q9UBN7 whole entry): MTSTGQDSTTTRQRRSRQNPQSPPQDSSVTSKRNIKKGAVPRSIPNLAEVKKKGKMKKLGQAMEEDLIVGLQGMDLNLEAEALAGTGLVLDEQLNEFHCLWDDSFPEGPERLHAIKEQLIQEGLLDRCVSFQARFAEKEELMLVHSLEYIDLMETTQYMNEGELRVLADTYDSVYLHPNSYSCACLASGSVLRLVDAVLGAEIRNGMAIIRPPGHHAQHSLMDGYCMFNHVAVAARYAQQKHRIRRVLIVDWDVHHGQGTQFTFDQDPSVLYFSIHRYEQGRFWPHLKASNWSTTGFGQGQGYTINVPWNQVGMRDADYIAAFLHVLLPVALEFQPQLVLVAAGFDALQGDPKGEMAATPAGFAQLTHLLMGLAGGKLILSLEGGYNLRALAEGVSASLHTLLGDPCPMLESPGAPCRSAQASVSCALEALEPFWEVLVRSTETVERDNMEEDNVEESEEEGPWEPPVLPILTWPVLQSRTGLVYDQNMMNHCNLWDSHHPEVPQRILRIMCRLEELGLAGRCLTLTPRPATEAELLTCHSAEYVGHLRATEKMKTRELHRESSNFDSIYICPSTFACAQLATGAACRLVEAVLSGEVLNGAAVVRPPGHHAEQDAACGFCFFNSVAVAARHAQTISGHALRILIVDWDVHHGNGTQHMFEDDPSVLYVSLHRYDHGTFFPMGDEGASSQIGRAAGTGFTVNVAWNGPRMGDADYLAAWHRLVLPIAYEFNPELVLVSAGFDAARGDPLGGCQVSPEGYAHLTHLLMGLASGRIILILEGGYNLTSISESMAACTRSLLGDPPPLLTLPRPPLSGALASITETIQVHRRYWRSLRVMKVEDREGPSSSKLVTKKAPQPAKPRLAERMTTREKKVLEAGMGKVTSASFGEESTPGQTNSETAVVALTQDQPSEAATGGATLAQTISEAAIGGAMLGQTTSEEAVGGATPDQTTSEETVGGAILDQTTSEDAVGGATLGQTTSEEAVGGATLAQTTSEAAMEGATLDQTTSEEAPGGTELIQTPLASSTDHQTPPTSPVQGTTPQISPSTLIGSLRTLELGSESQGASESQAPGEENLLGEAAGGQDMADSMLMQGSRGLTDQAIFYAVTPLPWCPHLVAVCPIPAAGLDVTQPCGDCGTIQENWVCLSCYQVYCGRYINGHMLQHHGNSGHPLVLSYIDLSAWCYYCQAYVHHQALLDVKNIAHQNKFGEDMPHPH
Assay [3] deals with Histone deacetylase 11 (Homo sapiens) (UniProt Q96DB2). Description: Inhibition of N-terminal His-tagged recombinant human HDAC11 expressed in baculovirus infected insect Sf9 cells at 0.1 to 100 uM using Fluor-de-Lys-SIRT1 as substrate after 15 mins by fluorescence assay.
Chain of Histone deacetylase 11 (Homo sapiens) (Q96DB2 whole entry): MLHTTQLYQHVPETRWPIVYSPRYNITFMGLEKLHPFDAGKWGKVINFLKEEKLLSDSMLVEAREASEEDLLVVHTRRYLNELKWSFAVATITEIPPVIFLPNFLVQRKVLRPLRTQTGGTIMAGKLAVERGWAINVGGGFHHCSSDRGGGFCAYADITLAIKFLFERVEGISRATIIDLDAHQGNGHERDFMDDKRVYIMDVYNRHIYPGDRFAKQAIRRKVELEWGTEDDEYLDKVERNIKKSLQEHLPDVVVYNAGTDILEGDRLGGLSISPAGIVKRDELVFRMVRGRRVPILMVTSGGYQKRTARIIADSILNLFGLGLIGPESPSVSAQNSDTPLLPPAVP
The subject of assay [4] is Hs 683. Briefly: Inhibition of spheroid forming capacity of human Hs683 cells assessed as decrease in volume of multicellular tumor spheroids at 5 to 10 uM treated for 24 hrs measured after 96 hrs by bright field microscopic method. The assay is classed as functional, cell-based. In a few lines: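 Spheroids formed from 1 × 10^3 cells in 25 μL. Cells were pretreated 24 h with compound then left untreated 96 h, or untreated spheroids were cultured 96 h with compound. Surface measured from bright-field images; volume in voxels from 3D plots after image segmentation. Mean ± SD of three independent experiments.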

Assay [5] relates to Hs 683. Description: Antitumor activity against CM-Dil fluorescent dye labeled human Hs683 cells xenografted in zebrafish embryo at 5 to 10 uM preincubated with tumor for 30 hrs followed by tumor implantation in zebra fish yolk sac measured after 72 hrs by fluorescence microscopy. The assay is classed as functional, cell-based. In a few lines: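 Cells were pretreated in vitro at 5 or 10 μM for 30 or 36 h and labeled with CM-DiI 2 h before injection. Then 100–200 cells were injected into the yolk sac of wild-type zebrafish 48 h post-fertilization, anesthetized in 0.02% tricaine. Embryos were kept 72 h at 28.5 °C in Danieau solution with 0.003% phenylthiourea, and fluorescence was quantified in eight fish per condition.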

In the next assay the test system is SW1573/2R160. Description: Antiproliferative activity against human SW1573/2R160 cells overexpressing ABCB1 after 72 hrs by MTT assay. The assay is classed as functional, cell-based. In a few lines:
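MTT assay: cells in RPMI 1640 with 10% heat-inactivated FCS at 37 °C and 5% CO2 were seeded 24 h before treatment. They were exposed 72 h to compound at 0.01–100 μM, with DMSO as solvent.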

Assay [6] addresses T1, NAD-dependent protein deacetylase sirtuin-1 (Homo sapiens) (UniProt Q96EB6).
T1 sequence (whole entry): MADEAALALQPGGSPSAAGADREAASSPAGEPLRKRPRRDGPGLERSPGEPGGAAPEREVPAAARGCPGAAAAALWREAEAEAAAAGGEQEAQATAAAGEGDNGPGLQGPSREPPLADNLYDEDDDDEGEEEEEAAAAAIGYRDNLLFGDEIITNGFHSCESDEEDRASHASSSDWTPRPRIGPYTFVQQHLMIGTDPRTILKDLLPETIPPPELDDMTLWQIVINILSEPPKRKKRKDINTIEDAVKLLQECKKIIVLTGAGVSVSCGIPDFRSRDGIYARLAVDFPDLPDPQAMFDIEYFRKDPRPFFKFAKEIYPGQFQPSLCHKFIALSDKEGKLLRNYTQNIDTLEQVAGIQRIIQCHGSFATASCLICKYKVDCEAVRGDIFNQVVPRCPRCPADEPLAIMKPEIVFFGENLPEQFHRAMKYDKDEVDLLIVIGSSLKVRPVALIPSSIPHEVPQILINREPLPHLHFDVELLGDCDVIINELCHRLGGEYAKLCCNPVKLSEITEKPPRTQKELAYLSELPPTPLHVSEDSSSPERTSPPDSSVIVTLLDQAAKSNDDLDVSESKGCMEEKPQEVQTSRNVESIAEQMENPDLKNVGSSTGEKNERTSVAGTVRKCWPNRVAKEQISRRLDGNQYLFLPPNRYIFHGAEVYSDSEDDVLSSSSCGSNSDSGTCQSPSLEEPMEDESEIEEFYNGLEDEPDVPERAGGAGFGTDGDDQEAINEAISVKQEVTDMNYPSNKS
Briefly: Inhibition of SIRT1 in human U373 cells assessed as increase of histone H4 acetylation at 2.5 uM after 8 hrs by Western blotting method relative to control. The assay is classed as cell-based.

Assay [7] concerns the target T1, NAD-dependent protein deacetylase sirtuin-1 (Homo sapiens). Briefly: Inhibition of SIRT1 in human Hs683 cells assessed as increase of histone H4 acetylation at 1 uM after 8 hrs by Western blotting method relative to control. The assay is classed as cell-based.
For assay [8] the target is unchanged. Briefly: Inhibition of SIRT1 in human Hs683 cells assessed as increase of histone H4 acetylation at 2.5 uM after 8 hrs by Western blotting method relative to control. It is filed as cell-based.
The target is the same in assay [9]. Description: Inhibition of SIRT1 in human Hs683 cells assessed as increase of histone H4 acetylation at 5 uM after 8 hrs by Western blotting method relative to control. It is filed as cell-based.
The target is the same in assay [10]. Briefly: Inhibition of SIRT1 in human Hs683 cells assessed as increase of histone H4 acetylation at 10 uM after 8 hrs by Western blotting method relative to control. The assay is classed as cell-based.
The target in assay [11] is T2, NAD-dependent protein deacetylase sirtuin-2 (Homo sapiens) (UniProt Q8IXJ6).
T2 sequence (whole entry): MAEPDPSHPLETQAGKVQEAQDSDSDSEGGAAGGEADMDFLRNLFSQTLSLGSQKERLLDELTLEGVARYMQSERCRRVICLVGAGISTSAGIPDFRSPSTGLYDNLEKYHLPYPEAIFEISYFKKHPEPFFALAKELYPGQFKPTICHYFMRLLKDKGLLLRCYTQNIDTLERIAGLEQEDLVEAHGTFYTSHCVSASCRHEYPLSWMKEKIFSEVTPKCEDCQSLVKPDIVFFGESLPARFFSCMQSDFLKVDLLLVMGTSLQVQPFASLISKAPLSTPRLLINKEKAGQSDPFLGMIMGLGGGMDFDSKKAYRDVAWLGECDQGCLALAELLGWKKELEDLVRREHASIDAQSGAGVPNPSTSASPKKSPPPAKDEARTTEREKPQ
Briefly: Inhibition of SIRT2 in human U373 cells assessed as increase of alpha-tubulin acetylation at 10 uM after 8 hrs by Western blotting method relative to control. The assay is classed as cell-based.

Assay [12] deals with Hs 683. Description: Potency index, ratio of sirtinol IC50 to test compound IC50 for human Hs683 cells. The assay is classed as functional.
For assay [13], the system named is Hs 683. Description: Potency index, ratio of EX-527 IC50 to test compound IC50 for human Hs683 cells. It is filed as functional.
For the next assay, the system named is HCT-116. Description: Growth inhibition of human HCT116 cells after 48 hrs by SRB assay. It is filed as functional. The note with it: HCT-116, 48 h.
In a further assay the test system is OVCAR-4. Briefly: Growth inhibition of human OVCAR4 cells after 48 hrs by SRB assay. The note with it: OVCAR-4, 48 h. The assay is classed as functional.
The next assay concerns OVCAR-8. Description: Growth inhibition of human OVCAR8 cells after 48 hrs by SRB assay. The assay is classed as functional. As to conditions: OVCAR-8, 48 h.
The next assay relates to ACHN. Briefly: Growth inhibition of human ACHN cells after 48 hrs by SRB assay. It is filed as functional.
The subject of another assay is TK-10. Briefly: Growth inhibition of human TK10 cells after 48 hrs by SRB assay. As to conditions: TK-10, 48 h. It is filed as functional.
The subject of a further assay is PC-3. Description: Growth inhibition of human PC3 cells after 48 hrs by SRB assay. It is filed as functional. As to conditions: PC-3, 48 h.

Activity calls are given as the source filed them. No cut-off for these calls is given here.

Chain of NAD-dependent protein deacetylase sirtuin-3, mitochondrial (Q9NTG7 whole entry): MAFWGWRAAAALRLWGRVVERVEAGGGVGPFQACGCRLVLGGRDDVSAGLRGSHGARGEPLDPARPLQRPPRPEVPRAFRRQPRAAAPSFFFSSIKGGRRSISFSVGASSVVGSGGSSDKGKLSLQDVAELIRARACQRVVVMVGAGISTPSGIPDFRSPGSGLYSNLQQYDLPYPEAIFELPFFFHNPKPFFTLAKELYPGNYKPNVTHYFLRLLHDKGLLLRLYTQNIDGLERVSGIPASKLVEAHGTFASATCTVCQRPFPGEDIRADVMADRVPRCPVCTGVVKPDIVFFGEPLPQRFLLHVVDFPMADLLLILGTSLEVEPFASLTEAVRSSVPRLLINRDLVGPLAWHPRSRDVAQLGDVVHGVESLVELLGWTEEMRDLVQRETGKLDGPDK

For `CC(C)(C)OC(=O)Nc1ccc2c(c1)C(NC(=O)Nc1cccc(C#N)c1)CC(C)(C)O2` (stereo not given), in assay [1], the IC50 was above 200 µM. The inhibition entry in [2] and in assay [3] was “inactive” each time. The inhibition result with Hs 683 [4] was “Active”. Also, the result with Hs 683 [5] and in the assay on SW1573/2R160 was Active. Further, the fold change (FC) in assay [6] turned out to be 1; in [7], 1.3; in [8] it was 1.9; in assay [9] it was 8.3; in assay [10], 12; in [11], 8.6. Also, the “Ratio IC50” value in the assay with Hs 683 [12] was 6; in the assay with Hs 683 [13], 20. In addition, the GI50 was 1.74 µM in the assay with HCT-116; 1.78 µM with OVCAR-4; 3.16 µM in the assay on OVCAR-8; 3.8 µM with ACHN; 5.5 µM with TK-10; 0.759 µM in the assay on PC-3.
